In ChEMBL document CHEMBL1134395, “Angular methoxy-substituted furo- and pyranoquinolinones as blockers of the voltage-gated potassium channel Kv1.3” (J Med Chem, 2001):
pIC50: −log10 of the molar value. Where “and” joins values, the source holds several entries; their conditions need not be identical. Equal entries are not always repeated.

Assays:
N1E-115 [1] = assay type: functional, Mus musculus; conditions: at 50 µM
[2] = molecular target: Potassium voltage-gated channel subfamily A member 3 (Mus musculus) (UniProt P16390); conditions: at 50 µM
N1E-115 [3] = assay type: functional, Mus musculus; conditions: at 50 µM; remark: listed apart in the source
N1E-115 [4] = experiment: Blockade of peak steady-state Na+ currents of neuroblastoma cells N1E-115 at 25 uM; assay type: functional, Mus musculus
How it was run: (§1)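 Same N1E-115 whole-cell recordings and solutions (holding −80 mV, room temperature, 5% DMSO). Peak Na+ current is taken at pulses to 0 mV and normalized to the current in control bathing medium. Reported as mean of at least three experiments.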

[5] = molecular target: Potassium voltage-gated channel subfamily A member 3 (Mus musculus) (UniProt P16390); experiment: Blockade of peak steady-state K+ currents of Kv1.3 channels in mouse fibroblasts L929 at 25 uM; assay type: functional
How it was run: (§2)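 Whole-cell patch clamp at room temperature on L929 fibroblasts stably transfected with mKv1.3, grown in DMEM with 10% FCS and 300 µg/mL G418. Bath: 160 mM NaCl, 4.5 KCl, 2.0 CaCl2, 1.0 MgCl2, 5 HEPES, pH 7.4, with 5% DMSO. Pipette: 120 KF, 20 KCl, 10 HEPES, 10 EGTA, pH 7.2. Holding −80 mV, 200 ms pulses to 40 mV; peak steady-state current normalized to control bath; mean of ≥3 cells.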

[6] = molecular target: Potassium voltage-gated channel subfamily A member 3 (Mus musculus) (UniProt P16390); experiment: Blockade of peak steady-state K+ currents of Kv1.3 channels in mice fibroblasts L929 at 50 uM; assay type: functional
How it was run: as §2

N1E-115 [7] = experiment: Blockade of peak steady-state K+ currents of neuroblastoma cells N1E-115 at 25 uM; assay type: functional, Mus musculus
How it was run: (§3)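 Whole-cell patch clamp at room temperature on N1E-115 neuroblastoma cells, grown in DMEM with 10% FCS. Bath: 125 mM NaCl, 5.5 KCl, 1.5 CaCl2, 2.0 MgCl2, 25 glucose, 5 HEPES, pH 7.4, with 5% DMSO. Pipette: 120 KF, 10 KCl, 10 NaCl, 10 HEPES, 10 EGTA, pH 7.2. Holding −80 mV, 100 ms pulses to 40 mV; peak steady-state K+ current normalized to control bath; mean of ≥3 cells.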

[8] = molecular target: Potassium voltage-gated channel subfamily A member 3 (Mus musculus) (UniProt P16390); experiment: Blockade of peak steady-state K+ currents of voltage-gated potassium channel subunit Kv1.3 expressed in mouse fibroblasts L929 at 50 uM; assay type: functional
How it was run: as §2

N1E-115 [9] = experiment: Blockade of peak steady-state Na+ currents of neuroblastoma cells N1E-115 at 100 uM; assay type: functional, Mus musculus
How it was run: as §1

N1E-115 [10] = experiment: Blockade of peak steady-state K+ currents of neuroblastoma cells N1E-115 at 100 uM; assay type: functional, Mus musculus
How it was run: as §3

N1E-115 [11] = experiment: Inhibition of N1E-115 cells Kv channels; assay type: functional, cell-based; conditions: Mus musculus
How it was run: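 Whole-cell patch clamp on N1E-115 cells. Holding −80 mV, steps to 40 mV; room temperature, bath with 5% DMSO. Peak K+ block is measured at several concentrations, and a modified Hill equation is fitted to give the half-blocking concentration, reported ± SEM.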

[12] = molecular target: T1, Potassium voltage-gated channel subfamily A member 3 (Mus musculus, UniProt P16390); experiment: Inhibition of voltage-gated potassium channel subunit Kv1.3 expressed in L929 cells; assay type: functional, cell-based
How it was run: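 Whole-cell patch clamp on mKv1.3-transfected L929 cells. Holding −80 mV, 200 ms steps to 40 mV; room temperature, bath with 5% DMSO. Peak K+ block is measured at several concentrations, and a modified Hill equation is fitted to give the half-blocking concentration, reported ± SEM.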

N1E-115 [13] = experiment: Blockade of peak steady-state Na+ currents of neuroblastoma cells N1E-115 at 50 uM; assay type: functional, Mus musculus
How it was run: as §1

[14] = molecular target: T1, Potassium voltage-gated channel subfamily A member 3; experiment: Blockade of peak steady-state K+ currents of voltage-gated potassium channel subunit Kv1.3 in mouse fibroblasts L929 at 50 uM; assay type: functional; conditions: in the assay text read “at different concentrations” for “at 50 uM”
How it was run: as §2

[15] = molecular target: Potassium voltage-gated channel subfamily A member 3 (Mus musculus) (UniProt P16390); experiment: Blockade of peak steady-state K+ currents of Kv1.3 channels in mice fibroblasts L929 at 25 uM; assay type: functional
How it was run: as §2

T1 sequence (P16390 whole entry): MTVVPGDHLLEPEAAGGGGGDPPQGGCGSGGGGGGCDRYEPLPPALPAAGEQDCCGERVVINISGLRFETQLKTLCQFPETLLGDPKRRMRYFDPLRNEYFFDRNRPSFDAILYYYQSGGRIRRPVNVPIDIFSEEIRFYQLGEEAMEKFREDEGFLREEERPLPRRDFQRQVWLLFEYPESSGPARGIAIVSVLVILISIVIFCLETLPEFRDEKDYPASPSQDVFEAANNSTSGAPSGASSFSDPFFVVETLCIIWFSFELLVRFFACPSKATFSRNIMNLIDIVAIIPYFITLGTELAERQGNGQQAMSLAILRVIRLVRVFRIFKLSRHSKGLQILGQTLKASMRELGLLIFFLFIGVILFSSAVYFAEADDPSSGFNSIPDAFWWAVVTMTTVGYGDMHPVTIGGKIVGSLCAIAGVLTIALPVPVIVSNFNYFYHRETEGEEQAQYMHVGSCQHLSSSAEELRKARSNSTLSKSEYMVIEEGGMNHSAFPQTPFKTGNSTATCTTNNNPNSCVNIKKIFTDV
Sequence of Potassium voltage-gated channel subfamily A member 3 (Mus musculus) (P16390 whole entry): as above

Structure (SMILES)	BK (N1E-115 [1])	BK [2] [%]	BNa (N1E-115 [3]) [%]	other results
CC(C)c1cc2c(=O)c3ccccc3n(C)c2o1	15%	23	0	
COc1ccc2c(c1)c(=O)c1c(n2C)OC(C(C)(C)O)C1 (configuration not stated)	0%			BNa (N1E-115 [4]): 0%; BK [5]: 1%
Cn1c(=O)c2c(c3ccccc31)OC(C)(C)CC2	65%	48	7	
Cn1c(=O)c2c(c3ccccc31)OC(C(C)(C)O)C2 (configuration not stated)	4%			BNa (N1E-115 [4]): 0%; BK [5]: 3%
CC1(C)CCc2c(nc3ccccc3c2O)O1	6%	7	-18	
COc1c2ccccc2nc2occc12 [DICTAMNINE]	31%	23	0	
COc1ccc2c(c1)c1c(c(=O)n2C)CC(O)C(C)(C)O1 (configuration not stated)	21%	4	2	
COc1ccc2c3c(c(=O)n(C)c2c1OC)C=CC(C)(C)O3	55%		12	BK [6]: 41%
CC(C)c1cc2c(=O)n(C)c3ccccc3c2o1	42%	70	11	BNa (N1E-115 [4]): 0%; BK (N1E-115 [7]): 25%; BK [5]: 44%
CC(C)(O)C1Cc2c(O)nc3ccccc3c2O1 (configuration not stated)	7%		0	
CC1(C)CCc2c(O)nc3ccccc3c2O1	37%	15	3	
Cn1c(=O)c2c(c3cc([N+](=O)[O-])ccc31)OC(C)(C)CC2	14%			BNa (N1E-115 [4]): 0%; BK [5]: 7%
COc1ccc2c(c1)c1oc(C(C)C)c(S(=O)(=O)[O-])c1c(=O)n2C.[Na+]				BNa (N1E-115 [4]): 0%; BK (N1E-115 [7]): 0%
Cn1c(=O)c2c(c3cc([N+](=O)[O-])ccc31)OC(C(C)(C)O)C2 (configuration not stated)	4%		0	
Cn1c(=O)c2c(c3ccccc31)OC(C)(C)C(O)C2 (configuration not stated)	15%		4	BK [5]: 4%
CC1(C)Oc2nc3ccc(Br)cc3c(O)c2CC1Br (configuration not stated)	32%		1	BK [8]: 35%
CC1(C)CCc2c(O)nc3ccc([N+](=O)[O-])cc3c2O1	23%		8	

Structure (SMILES)	BK (N1E-115 [1])	BK [2] [%]	BNa (N1E-115 [3]) [%]	other results
CC1(C)Oc2nc3ccccc3c(O)c2CC1SS(=O)(=O)O (configuration not stated)				BNa (N1E-115 [9]): 6%; BK (N1E-115 [10]): 0%
CC1(C)Oc2nc3ccccc3c(O)c2CC1O (configuration not stated)	0%			BNa (N1E-115 [9]): 0%
COc1ccc2c(c1)c(=O)c1c(n2C)OC(C)(C)CC1	7%	10	0	
Cn1c2c(c(=O)c3ccccc31)CC(O)C(C)(C)O2 (configuration not stated)	0%		0	
COc1ccc2c(c1)c1c(c(=O)n2C)CCC(C)(C)O1	39% and 52%	83		pIC50 (N1E-115 [11]): 4.38; BNa (N1E-115 [4]): 3%; pIC50 [12]: 4.74; BK [5]: 57%; BNa (N1E-115 [13]): 4%
COc1ccc2c(c1)c1c(c(=O)n2C)C=CC(C)(C)O1	64%		12	pIC50 (N1E-115 [11]): 4.51; pIC50 [14]: 5.00; BK [15]: 88%; BNa (N1E-115 [4]): 1%; BK [6]: 93%; BK (N1E-115 [7]): 44%
COc1ccc2c(c1)c1oc(C(C)C)cc1c(=O)n2C	57%	98	11	pIC50 (N1E-115 [11]): 4.42; pIC50 [14]: 5.30; BNa (N1E-115 [4]): 5%; BK (N1E-115 [7]): 32%; BK [5]: 98%
COc1ccc2c(c1)c1c(c(=O)n2C)CC(C(C)(C)O)O1 (configuration not stated)	0%			BNa (N1E-115 [4]): 0%; BK [5]: 0%
Cn1c2c(c(=O)c3cc(O)ccc31)CC(C(C)(C)O)O2 (configuration not stated)	7%			BNa (N1E-115 [9]): 13%
COc1ccc2c(c1)c(=O)c1c(n2C)OC(C)(C)C(O)C1 (configuration not stated)	6%		3	
Cn1c2c(c(=O)c3ccccc31)CC(C(C)(C)O)O2 (configuration not stated)	0%	1	0	
COc1cc2nc3occc3c(OC)c2cc1OC [KOKUSAGININE]	22%	51	0	pIC50 (N1E-115 [11]): 3.70; pIC50 [14]: 4.31
Cn1c2c(c(=O)c3cc(O)ccc31)CC(O)C(C)(C)O2 (configuration not stated)	0%			BNa (N1E-115 [9]): 3%
CCCCC/N=c1\ccn(Cc2ccccc2)c2ccccc12 [CP-339818]				pIC50 [14]: 6.64
COc1ccc2c(c1)c(=O)c1cc(C(C)C)oc1n2C	33%	44	1	
COc1ccc(CCCN2CCC(COC(c3ccccc3)c3ccccc3)CC2)cc1				pIC50 [14]: 6.55
COc1ccc2c(OC)c3ccoc3nc2c1OC [SKIMMIANINE]	20%	13	6	
